According to ChEMBL document CHEMBL4480366, “Rationally synthesized coumarin based pyrazolines ameliorate carrageenan induced inflammation through COX-2/pro-inflammatory cytokine inhibition” (Medchemcomm, 2019):
Calls of active or inactive are those of the source. No cut-off for these calls is given here.

How the values were obtained:
[1] = In-vitro anti-inflammatory activity assessed as inhibition of heat-induced albumin (unknown origin) denaturation
[2] = tested on: Erythrocyte; experiment: Anti-inflammatory activity in human erythrocytes assessed as inhibition of heat-induced hemolysis; type: functional, cell-based
[3] = tested on: Erythrocyte; experiment: Anti-inflammatory activity in human erythrocytes assessed as inhibition of hypotonicity-induced hemolysis at 10 to 100 ug/ml relative to control; type: functional, cell-based
[4] = biological target: T1, Prostaglandin G/H synthase 1 (Ovis aries, UniProt P05979); experiment: Inhibition of ovine COX1 using arachidonic acid as substrate preincubated for 10 mins followed by substrate addition and measured after 2 mins by ELISA
T1 sequence (P05979 whole entry): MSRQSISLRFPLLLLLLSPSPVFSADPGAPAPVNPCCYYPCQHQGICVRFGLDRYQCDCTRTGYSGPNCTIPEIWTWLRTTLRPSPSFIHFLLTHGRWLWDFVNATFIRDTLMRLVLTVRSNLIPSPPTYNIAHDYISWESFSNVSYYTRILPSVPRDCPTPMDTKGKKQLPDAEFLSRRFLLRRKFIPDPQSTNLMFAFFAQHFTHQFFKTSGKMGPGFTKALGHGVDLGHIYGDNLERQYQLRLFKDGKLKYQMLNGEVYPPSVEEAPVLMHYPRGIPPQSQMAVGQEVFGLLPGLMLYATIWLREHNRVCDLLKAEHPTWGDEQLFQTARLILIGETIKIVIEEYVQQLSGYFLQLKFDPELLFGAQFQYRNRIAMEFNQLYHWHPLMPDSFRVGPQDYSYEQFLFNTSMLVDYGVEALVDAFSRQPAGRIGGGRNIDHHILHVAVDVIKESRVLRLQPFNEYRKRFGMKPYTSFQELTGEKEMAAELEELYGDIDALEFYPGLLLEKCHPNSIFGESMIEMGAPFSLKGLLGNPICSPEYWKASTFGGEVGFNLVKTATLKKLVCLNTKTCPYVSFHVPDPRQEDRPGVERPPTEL
Summary of the method: (§1)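 The enzyme, heme and test compound (dissolved in DMSO) were preincubated for 10 min at 37 °C in 0.1 M Tris-HCl, pH 8, with 5 mM EDTA and 2 mM phenol. Arachidonic acid was added to 100 µM final. The reaction was stopped after 2 min with 1 M HCl, then reduced with saturated SnCl2 for 5 min at RT. PGF2α was quantified by EIA (18 h RT, Ellman's reagent 60 min, 410 nm).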

[5] = biological target: T2, Prostaglandin G/H synthase 2 (Ovis aries, UniProt P79208); experiment: Inhibition of ovine COX2 using arachidonic acid as substrate preincubated for 10 mins followed by substrate addition and measured after 2 mins by ELISA; summary of the method: as §1
T2 sequence (P79208 whole entry): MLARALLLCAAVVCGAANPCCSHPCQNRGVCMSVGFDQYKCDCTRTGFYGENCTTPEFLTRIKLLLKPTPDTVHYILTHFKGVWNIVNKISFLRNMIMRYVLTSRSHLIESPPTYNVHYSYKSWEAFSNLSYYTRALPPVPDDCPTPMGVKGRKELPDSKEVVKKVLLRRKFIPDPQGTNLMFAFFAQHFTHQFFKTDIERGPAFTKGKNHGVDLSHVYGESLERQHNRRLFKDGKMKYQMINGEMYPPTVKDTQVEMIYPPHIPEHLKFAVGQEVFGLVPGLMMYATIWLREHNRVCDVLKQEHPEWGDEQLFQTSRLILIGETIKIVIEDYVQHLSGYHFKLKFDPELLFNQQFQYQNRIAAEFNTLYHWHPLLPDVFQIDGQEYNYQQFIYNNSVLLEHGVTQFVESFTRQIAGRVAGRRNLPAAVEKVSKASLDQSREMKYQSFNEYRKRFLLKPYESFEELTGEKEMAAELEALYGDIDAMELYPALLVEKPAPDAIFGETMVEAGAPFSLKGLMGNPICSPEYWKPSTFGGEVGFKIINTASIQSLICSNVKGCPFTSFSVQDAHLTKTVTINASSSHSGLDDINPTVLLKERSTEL

[6] = tested on: Rattus norvegicus; experiment: Anti-inflammatory activity Wistar rat assessed as inhibition of carrageenan-induced paw edema at 25 to 50 mg/kg pretreated 30 mins prior to carrageenan-induction and measured after 0.5 to 24 hrs by plethysmography; type: functional, organism-based; conditions: TDE = time-dependent effect
Summary of the method: (§2)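 Male Wistar rats, 4–6 weeks old and weighing 150–200 g, were housed four per cage at 22–24 °C with standard food and water.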

[7] = tested on: Rattus norvegicus; experiment: Anti-inflammatory activity Wistar rat assessed as inhibition of carrageenan-induced paw edema at 25 to 50 mg/kg pretreated 30 mins prior to carrageenan-induction and measured after 24 hrs by plethysmography; type: functional; summary of the method: as §2
[8] = tested on: Rattus norvegicus; experiment: Anti-inflammatory activity Wistar rat assessed as reduction in TNF-alpha production at 25 mg/kg, ip pretreated 30 mins prior to carrageenan-induction and measured after 24 hrs post induction by immunoassay; type: functional, organism-based; summary of the method: as §2
[9] = tested on: Rattus norvegicus; experiment: Anti-inflammatory activity Wistar rat assessed as reduction in IL-6 production at 25 mg/kg, ip pretreated 30 mins prior to carrageenan-induction and measured after 24 hrs post induction by immunoassay; type: functional, organism-based; summary of the method: as §2
[10] = tested on: Rattus norvegicus; experiment: Anti-inflammatory activity Wistar rat assessed as reduction in IL-1beta production at 25 mg/kg, ip pretreated 30 mins prior to carrageenan-induction and measured after 24 hrs post induction by immunoassay; type: functional, organism-based; summary of the method: as §2
[11] = In-vitro anti-inflammatory activity assessed as inhibition of heat-induced albumin (unknown origin) denaturation at 100 ug/ml
[12] = tested on: Erythrocyte; experiment: Anti-inflammatory activity in human erythrocytes assessed as inhibition of heat-induced hemolysis at 10 ug/ml relative to control; type: functional
[13] = tested on: Erythrocyte; experiment: Anti-inflammatory activity in human erythrocytes assessed as inhibition of heat-induced hemolysis at 25 ug/ml relative to control; type: functional
[14] = tested on: Erythrocyte; experiment: Anti-inflammatory activity in human erythrocytes assessed as inhibition of heat-induced hemolysis at 50 ug/ml relative to control; type: functional
[15] = tested on: Erythrocyte; experiment: Anti-inflammatory activity in human erythrocytes assessed as inhibition of heat-induced hemolysis at 100 ug/ml relative to control; type: functional
[16] = tested on: Erythrocyte; experiment: Anti-inflammatory activity in human erythrocytes assessed as inhibition of hypotonicity-induced hemolysis at 10 ug/ml relative to control; type: functional
[17] = tested on: Erythrocyte; experiment: Anti-inflammatory activity in human erythrocytes assessed as inhibition of hypotonicity-induced hemolysis at 25 ug/ml relative to control; type: functional
[18] = tested on: Erythrocyte; experiment: Anti-inflammatory activity in human erythrocytes assessed as inhibition of hypotonicity-induced hemolysis at 50 ug/ml relative to control; type: functional
[19] = tested on: Erythrocyte; experiment: Anti-inflammatory activity in human erythrocytes assessed as inhibition of hypotonicity-induced hemolysis at 100 ug/ml relative to control; type: functional
[20] = tested on: Rattus norvegicus; experiment: Analgesic activity in Wistar rat assessed as reduction in acetic acid-induced abnormal writhing administered intraperitoneally 1 hr prior to acetic acid induction relative to control; type: functional; set-up: scale not given: the % may be the effect or the level left; summary of the method: as §2
[21] = tested on: Rattus norvegicus; experiment: Analgesic activity in Wistar rat assessed as reduction in acetic acid-induced abnormal writhing administered intraperitoneally 30 mins after substance P injection followed by acetic acid induction after 30 mins; type: functional, organism-based; summary of the method: as §2
[22] = Inhibition of soyabean 5-LOX after 5 mins by spectrophotometric analysis; set-up: species or system Glycine max
[23] = Acute toxicity in Wistar rat assessed as induction of behavioural changes at 50 mg/kg, po administered as as single dose observed continuously during first 4 hrs followed by periodic monitoring for 24 hrs and subsequent observations at once or twice daily for 14 days; type: organism-based; conditions: in vivo
Summary of the method: (§3)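 Rats of either sex were used, per OECD guidelines, housed four per cage at 22–24 °C with standard food and water. They were fasted 4 h before and 2 h after dosing. Compounds were given as a single oral dose, with an untreated control group. Animals were watched continuously for the first 4 h, then periodically to 24 h, then once or twice daily for 14 days.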

[24] = Acute toxicity in Wistar rat assessed as induction of irritation at 300 to 2000 mg/kg, po administered as as single dose observed continuously during 1 to 4 hrs; type: organism-based; conditions: in vivo; summary of the method: as §3
[25] = Acute toxicity in Wistar rat assessed as induction of itching at 300 to 2000 mg/kg, po administered as as single dose observed continuously during 1 to 4 hrs; type: organism-based; conditions: in vivo; summary of the method: as §3
[26] = Acute toxicity in Wistar rat assessed as induction of sneezing at 300 to 2000 mg/kg, po administered as as single dose observed continuously during 1 to 4 hrs; type: organism-based; conditions: in vivo; summary of the method: as §3
[27] = Cardiotoxicity in Wistar rat assessed as effect on myocardium at 2000 mg/kg, po administered as as single dose observed continuously during first 4 hrs followed by periodic monitoring for 24 hrs and subsequent observations at once or twice daily for 14 days by hematoxylin and eosin staining-based assay; type: toxicity, organism-based; conditions: in vivo
[28] = Hepatotoxicity in Wistar rat assessed as effect on liver at 2000 mg/kg, po administered as as single dose observed continuously during first 4 hrs followed by periodic monitoring for 24 hrs and subsequent observations at once or twice daily for 14 days by hematoxylin and eosin staining-based assay; type: toxicity, organism-based; conditions: in vivo
[29] = Renal toxicity in Wistar rat assessed as effect on kidney at 2000 mg/kg, po administered as as single dose observed continuously during first 4 hrs followed by periodic monitoring for 24 hrs and subsequent observations at once or twice daily for 14 days by hematoxylin and eosin staining-based assay; type: organism-based; conditions: in vivo
[30] = Acute toxicity in Wistar rat assessed as induction of behavioural changes at 50 to 2000 mg/kg, po administered as as single dose observed continuously during first 4 hrs followed by periodic monitoring for 24 hrs and subsequent observations at once or twice daily for 14 days; conditions: in vivo

For `CC(=O)N1N=C(c2cc3ccccc3oc2=O)CC1c1ccc(Cl)cc1` (stereo not drawn), the inhibition [1] was “Dose-dependent effect”, the Activity [2] was “Dose-dependent effect” and the Activity [3] was “Active”.

In the case of `CC(=O)N1N=C(c2cc3ccccc3oc2=O)CC1c1ccc([N+](=O)[O-])cc1` (stereo not drawn), the IC50 [4] is reported as 16.2 µM, the IC50 [5] is reported as 1.79 µM and the inhibition [1] is reported as “Dose-dependent effect”. The Activity [2] was “Dose-dependent effect”, the inhibition [6] was “Tde” and the “inhibition (INH)” value [7] was 52.17%. For the same compound, the Activity [8] was “Active”, the Activity [9] was “Active” and the Activity [10] was “Active”. For the same compound, the Activity [3] was “Active”.

For `COc1ccc(C2CC(c3cc4ccccc4oc3=O)=NN2C(C)=O)cc1` (stereo not drawn), the IC50 [4] was 22.4 µM, the IC50 [5] was 0.41 µM and the inhibition [1] was “Dose-dependent effect”. The inhibition [11] was 70%, the Activity [2] was “Dose-dependent effect” and the inhibition at 10 µg/mL [12] was 60%. The inhibition at 25 µg/mL [13] was 63%, the inhibition at 50 µg/mL [14] was 67% and the inhibition at 100 µg/mL [15] was 69%. It also gave an inhibition at 10 µg/mL [16] of 62%, an inhibition at 25 µg/mL [17] of 63% and an inhibition at 50 µg/mL [18] of 67%. For the same compound, the inhibition at 100 µg/mL [19] was 68%, the inhibition [6] was “Tde” and the “inhibition (INH)” value [7] was 67.39%. The Activity [8] was “Active”, the Activity [9] was “Active” and the Activity [10] was “Active”. For the same compound, the Activity [20] was 70.5%, the Activity [21] was “inactive” and the IC50 [22] was 12 µM. The Activity [23] was “Non-Toxic”, the Activity [24] was “Toxic” and the Activity [25] was “Toxic”. The Activity [26] was “Toxic”, the Activity [27] was “Non-Toxic” and the Activity [28] was “Non-Toxic”. For the same compound, the Activity [29] was “Non-Toxic”, the Activity [3] was “Active” and the Activity [30] was “Non-Toxic”.

With `COc1ccccc1C1CC(c2cc3ccccc3oc2=O)=NN1C(C)=O` (stereo not drawn) the IC50 [4] was greater than 30 µM, the IC50 [5] was 4.37 µM and the inhibition [1] was “Dose-dependent effect”. For the same compound, the Activity [2] was “Dose-dependent effect” and the Activity [3] was “Active”.

With `Cc1ccc(-c2ncc(Cl)cc2-c2ccc(S(C)(=O)=O)cc2)cn1` [ETORICOXIB] the IC50 [4] was greater than 30 µM, the IC50 [5] was 0.23 µM and the inhibition at 10 µg/mL [12] was 65%. The inhibition at 25 µg/mL [13] was 73%, the inhibition at 50 µg/mL [14] was 78% and the inhibition at 100 µg/mL [15] was 76%. The inhibition at 10 µg/mL [16] was 52%, the inhibition at 25 µg/mL [17] was 62% and the inhibition at 50 µg/mL [18] was 66%. The inhibition at 100 µg/mL [19] was 69%, the inhibition [7] was “Active” and the Activity [20] was 57.6%.

In the case of `CC(=O)N1N=C(c2cc3ccccc3oc2=O)CC1c1ccc(O)cc1` (stereo not drawn), the IC50 [4] is reported as 20 µM, the IC50 [5] is reported as 2.39 µM and the inhibition [1] is reported as “Dose-dependent effect”. The Activity [2] was “Dose-dependent effect”, the inhibition [6] was “Tde” and the “inhibition (INH)” value [7] was 55.43%. For the same compound, the Activity [8] was “Active”, the Activity [9] was “Active” and the Activity [10] was “Active”. The Activity [3] was “Active”.

In the case of `CC(=O)N1N=C(c2cc3ccccc3oc2=O)CC1c1ccccc1` (stereo not drawn), the inhibition [1] is reported as “Dose-dependent effect”, the Activity [2] is reported as “Dose-dependent effect” and the Activity [3] is reported as “Active”.

For `COc1cc(C2CC(c3cc4ccccc4oc3=O)=NN2C(C)=O)cc(OC)c1OC` (stereo not drawn), the IC50 [4] was greater than 30 µM, the IC50 [5] was 4.35 µM and the inhibition [1] was “Dose-dependent effect”. The Activity [2] was “Dose-dependent effect” and the Activity [3] was “Active”.
